# From ChEMBL document CHEMBL1143665, “Novel acyclic enediynes inhibit Cyclin A and Cdc25C expression and induce apoptosis phenomenon to show potent antitumor proliferation” (2007)
# Active and inactive are the calls of the source. No cut-off for these calls is given here.
# What was measured:
# [1] = system: SR; test: Cytotoxicity against human SR cells; format: functional
# [2] = system: HCT-15; test: Cytotoxicity against human HCT15 cells; format: functional
# [3] = system: DU-145; test: Cytotoxicity against human DU145 cells; format: functional
# [4] = system: MDA-MB-435; test: Cytotoxicity against human MDA-MB-435 cells; format: functional
# [5] = system: K562; test: Cell cycle arrest in human K562 cells by accumulation at G2/M phase cell at 50 uM after 24 hrs relative to control; format: functional
# Summary of the method: (§1)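 K-562 cells (RPMI 1640, 10% fetal calf serum, 37 °C, 5% CO2) exposed 24 h, pelleted, fixed in ice-cold 70% ethanol 30 min, RNase A (1 mg/ml) 37 °C 30 min, propidium iodide stain 30 min at room temperature in the dark; DNA content of 10,000 events by flow cytometry; phase and sub-G1 percentages compared with untreated control.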
# [6] = system: K562; test: Induction of apoptosis in human K562 cells assessed as accumulation at subG1 phase at 50 uM after 24 hrs relative to control; format: functional; summary of the method: as §1
# [7] = system: OVCAR-3; test: Cytotoxicity against human OVCAR-3 cells; format: functional
# [8] = system: LOX IMVI; test: Cytotoxicity against human LOX IMVI cells; format: functional
# [9] = system: SF-295; test: Cytotoxicity against human SF295 cells; format: functional
# [10] = system: K562; test: Cytotoxicity against human K562 cells; format: functional
# [11] = system: K562; test: Cell cycle arrest in human K562 cells by accumulation at S phase cell at 50 uM after 24 hrs relative to control; format: functional; summary of the method: as §1
# [12] = system: K562; test: Cell cycle arrest in human K562 cells by accumulation at G0/G1 phase cell at 50 uM after 24 hrs relative to control; format: functional; summary of the method: as §1
# [13] = system: M14; test: Cytotoxicity against human M14 cells; format: functional
# [14] = system: MDA-MB-231; test: Cytotoxicity against human MDA-MB-231 cells; format: functional
# [15] = system: SK-OV-3; test: Cytotoxicity against human SKOV3 cells; format: functional
# [16] = system: K562; test: Decrease in Cyclin A protein levels in human K562 cells at 50 uM; format: functional, cell-based
# Summary of the method: (§2)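 Western blot of treated K-562 cells: lysis in Tris pH 7.5/1% NP-40/EDTA/NaCl with protease inhibitors on ice 30 min, spun 20,000g 30 min 4 °C; 50 µg lysate on 12% SDS-PAGE, PVDF transfer, probed with anti-Cdk1, -Cdk2, -Cyclin A, -Cyclin B1 or -Cdc25C; enhanced chemiluminescence detection.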
# [17] = system: K562; test: Effect on Cyclin B protein levels in human K562 cells at 50 uM; format: functional, cell-based; summary of the method: as §2
# [18] = system: K562; test: Effect on Cdk1 protein levels in human K562 cells at 50 uM; format: functional, cell-based; summary of the method: as §2
# [19] = system: K562; test: Decrease in Cyclin A protein levels in human K562 cells at 25 uM; format: functional, cell-based; summary of the method: as §2
# [20] = system: K562; test: Effect on Cdk1 protein levels in human K562 cells at 25 uM; format: functional, cell-based; summary of the method: as §2
# [21] = system: K562; test: Decrease in Cdc25C protein levels in human K562 cells at 25 uM; format: functional, cell-based; summary of the method: as §2
# [22] = system: K562; test: Decrease in Cdc25C protein levels in human K562 cells at 50 uM; format: functional, cell-based; summary of the method: as §2
# [23] = system: K562; test: Effect on Cdk2 protein levels in human K562 cells at 25 uM; format: functional, cell-based; summary of the method: as §2
# [24] = system: K562; test: Effect on Cyclin B protein levels in human K562 cells at 25 uM; format: functional, cell-based; summary of the method: as §2
# [25] = system: K562; test: Effect on Cdk2 protein levels in human K562 cells at 50 uM; format: functional, cell-based; summary of the method: as §2
# [26] = biological target: T1, Caspase-3 (Homo sapiens) (UniProt P42574); test: Increase in caspase 3 activation in human K562 cells at 25 uM relative to control; format: cell-based
# T1 sequence (whole entry): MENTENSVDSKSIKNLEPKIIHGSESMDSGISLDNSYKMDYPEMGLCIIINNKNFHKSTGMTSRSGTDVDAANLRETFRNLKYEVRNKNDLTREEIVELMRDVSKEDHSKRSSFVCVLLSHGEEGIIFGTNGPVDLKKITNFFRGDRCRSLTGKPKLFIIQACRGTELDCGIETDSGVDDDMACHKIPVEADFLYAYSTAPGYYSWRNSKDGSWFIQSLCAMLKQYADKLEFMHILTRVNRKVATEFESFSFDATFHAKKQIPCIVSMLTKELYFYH
# Summary of the method: (§3)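 K-562 cells treated 24 h, washed, lysed in 50 mM Tris-HCl pH 7.4, 1 mM EDTA, 10 mM EGTA, spun 18,000g 3 min; lysate (50 µg protein) incubated with 100 µM caspase-specific colorimetric substrate at 37 °C for 1 h; cleavage read as absorbance at 405 nm, expressed as fold of control.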
# [27] = biological target: T1, Caspase-3 (Homo sapiens); test: Increase in caspase 3 activation in human K562 cells at 50 uM relative to control; format: cell-based; summary of the method: as §3
# [28] = biological target: Caspase-8 (Homo sapiens) (UniProt Q14790); test: Increase in caspase 8 activation in human K562 cells at 25 uM relative to control; format: cell-based; summary of the method: as §3
# [29] = biological target: T2, Caspase-9 (Homo sapiens) (UniProt P55211); test: Increase in caspase 9 activation in human K562 cells at 50 uM relative to control; format: cell-based; summary of the method: as §3
# T2 sequence (whole entry): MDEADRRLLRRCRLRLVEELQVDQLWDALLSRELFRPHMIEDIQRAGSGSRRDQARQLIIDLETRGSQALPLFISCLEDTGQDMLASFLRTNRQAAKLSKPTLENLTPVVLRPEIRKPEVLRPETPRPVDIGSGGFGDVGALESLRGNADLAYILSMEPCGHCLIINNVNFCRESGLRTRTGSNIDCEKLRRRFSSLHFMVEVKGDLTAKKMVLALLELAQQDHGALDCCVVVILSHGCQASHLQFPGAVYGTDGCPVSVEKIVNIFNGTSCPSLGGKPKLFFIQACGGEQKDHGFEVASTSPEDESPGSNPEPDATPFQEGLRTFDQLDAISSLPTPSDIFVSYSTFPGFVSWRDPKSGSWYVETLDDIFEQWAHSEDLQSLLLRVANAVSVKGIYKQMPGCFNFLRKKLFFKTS
# [30] = biological target: T2, Caspase-9 (Homo sapiens); test: Increase in caspase 9 activation in human K562 cells at 25 uM relative to control; format: cell-based; summary of the method: as §3
# [31] = system: K562; test: Induction of apoptosis in human K562 cells at 50 uM in presence of Z-DEVD-FMK; format: functional
# Summary of the method: (§4)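 K-562 cells preincubated 1 h with caspase-3 (Z-DEVD-FMK), -8 (Z-IETD-FMK) or -9 (Z-LEHD-FMK) inhibitor, then exposed 24 h; cells fixed in 70% ethanol, RNase A (500 U/ml) 37 °C 15 min, propidium iodide 50 µg/ml in PBS; sub-G1 fraction by flow cytometry.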
# [32] = biological target: Caspase-8 (Homo sapiens) (UniProt Q14790); test: Increase in caspase 8 activation in human K562 cells at 50 uM relative to control; format: cell-based; summary of the method: as §3
# [33] = system: K562; test: Induction of apoptosis in human K562 cells at 50 uM in presence of Z-IETD-FMK; format: functional; summary of the method: as §4
# [34] = system: K562; test: Induction of apoptosis in human K562 cells at 50 uM in presence of Z-LEHD-FMK; format: functional; summary of the method: as §4
# Chain of Caspase-8 (Homo sapiens) (Q14790 217-374 limits assumed): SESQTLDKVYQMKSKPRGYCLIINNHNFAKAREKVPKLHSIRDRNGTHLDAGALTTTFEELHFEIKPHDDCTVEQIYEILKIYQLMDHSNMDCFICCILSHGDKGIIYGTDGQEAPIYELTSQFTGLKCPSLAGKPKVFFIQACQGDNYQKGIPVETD
# Chain of Caspase-8 (Homo sapiens) (Q14790 385-479 limits assumed): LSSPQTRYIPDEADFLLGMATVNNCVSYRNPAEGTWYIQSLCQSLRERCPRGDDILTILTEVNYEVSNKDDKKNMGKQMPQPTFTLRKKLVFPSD
SMILES,GI50 [1] [µM],GI50 [2] [µM],GI50 [3] [µM],GI50 [4] [µM],Activity [5] [%],Activity [6] [%],GI50 [7] [µM],GI50 [8] [µM],GI50 [9] [µM],GI50 [10] [µM],Activity [11] [%],Activity [12] [%],further results
OCCCCC#Cc1ccccc1C#Cc1ccccn1,25.5,29.8,9.8,25.1,17,4.4,26.1,27.7,21.8,29,52.6,30.4,
OCCCCC#Cc1ccccc1C#Cc1cccc(O)c1,,13.6,17.4,16.1,36.2,18.25,20,16.7,21,19.2,37.1,26.7,
OCCC#Cc1ccccc1C#Cc1ccccc1,,,12.5,,,,,,28.1,11,,,GI50 [13]: 16 µM; GI50 [14]: 3.41 µM; GI50 [15]: 17.3 µM
COc1ccccc1C#Cc1ccccc1C#CCCCCO,1,19.9,14.3,20.2,27.6,8.08,19.8,17.9,22.1,15.5,41.5,30.9,
OCCCCC#Cc1ccccc1C#Cc1cccc(C(F)(F)F)c1,18.3,16.3,15.3,16.9,29.4,3.84,16.8,17.5,16.5,22.5,40,30.6,
CSc1ccccc1C#Cc1ccccc1C#CCCCCO,3.5,3.8,4.7,3.9,55.7,9.23,14.7,5.8,1.5,6.1,24.6,19.8,
N#Cc1ccc(C#Cc2ccccc2C#CCCCCO)cc1,,15.6,16,18.9,10.8,5.65,19.9,18.3,21.5,21.7,38,51.2,
OCCCCC#Cc1ccccc1C#Cc1ccccc1C(F)(F)F,0.4,3.5,6.1,0.8,86.5,10.47,2.3,4.9,2.3,1.1,10.8,2.7,Activity [16]: Active; Activity [17]: inactive; Activity [18]: inactive; Activity [19]: Active; Activity [20]: inactive; Activity [21]: Active; Activity [22]: Active; Activity [23]: inactive; Activity [24]: inactive; Activity [25]: inactive
OCC#Cc1ccccc1C#Cc1ccccc1,,,14.9,,,,,,20.6,26,,,GI50 [13]: 10.6 µM; GI50 [14]: 3.26 µM; GI50 [15]: 16.6 µM
OCCCCC#Cc1ccccc1C#Cc1ccc(O)cc1,,14.1,16.8,16.1,34.9,23.56,14.8,13.6,16.2,20.4,39.5,25.6,Fold change [26]: 1.4; Fold change [27]: 2.6; Fold change [28]: 1.2; Fold change [29]: 1.7; Fold change [30]: 1.5; Activity [31]: 17%; Fold change [32]: 1.8; Activity [33]: 19%; Activity [34]: 42%
OCCCCC#Cc1ccccc1C#Cc1ccccc1,,,5.22,,,,,,0.15,21.1,,,GI50 [13]: 10 µM; GI50 [14]: 4.29 µM; GI50 [15]: 10.7 µM
OCCCCC#Cc1ccccc1C#Cc1ccc(C(F)(F)F)cc1,0.6,12.5,15.8,16.3,24.8,5.36,17.8,17.1,19.1,18.2,38.3,36.9,
OCCCCC#Cc1ccccc1C#Cc1cccs1,1.8,13.1,13,16.6,29.8,5.23,15,13.9,19,20.3,47.5,22.7,
COc1cccc(C#Cc2ccccc2C#CCCCCO)c1,1.9,3.6,4.1,1.9,84.6,10.81,10.7,6.3,7.9,1.8,11.9,3.4,
